One assay addresses T1, smTas1R2/hTas1R3 (Saimiri sciureus, UniProt A3QP08).
T1 sequence (A3QP08 20-834): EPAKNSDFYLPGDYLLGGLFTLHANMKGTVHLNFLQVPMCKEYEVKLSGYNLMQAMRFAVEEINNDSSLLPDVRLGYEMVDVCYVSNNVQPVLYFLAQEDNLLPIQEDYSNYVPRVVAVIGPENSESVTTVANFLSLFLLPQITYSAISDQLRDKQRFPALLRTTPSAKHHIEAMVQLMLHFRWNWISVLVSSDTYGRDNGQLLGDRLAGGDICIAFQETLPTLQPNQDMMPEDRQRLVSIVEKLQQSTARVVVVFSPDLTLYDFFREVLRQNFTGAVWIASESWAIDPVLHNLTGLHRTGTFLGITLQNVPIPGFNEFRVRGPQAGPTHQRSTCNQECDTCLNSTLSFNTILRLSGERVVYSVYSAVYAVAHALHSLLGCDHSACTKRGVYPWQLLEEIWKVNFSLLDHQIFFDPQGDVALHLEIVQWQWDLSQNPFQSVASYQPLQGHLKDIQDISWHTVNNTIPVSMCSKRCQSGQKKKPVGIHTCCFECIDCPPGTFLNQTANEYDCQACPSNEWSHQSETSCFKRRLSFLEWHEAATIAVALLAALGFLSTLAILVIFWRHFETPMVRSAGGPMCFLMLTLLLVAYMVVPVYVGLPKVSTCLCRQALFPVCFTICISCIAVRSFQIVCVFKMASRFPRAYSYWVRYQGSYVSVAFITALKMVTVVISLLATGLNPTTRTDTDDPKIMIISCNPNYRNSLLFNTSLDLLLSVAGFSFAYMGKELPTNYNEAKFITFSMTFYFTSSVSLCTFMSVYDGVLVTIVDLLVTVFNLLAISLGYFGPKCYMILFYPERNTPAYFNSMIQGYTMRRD
T1 sequence (Q7RTX0 21-852 partner): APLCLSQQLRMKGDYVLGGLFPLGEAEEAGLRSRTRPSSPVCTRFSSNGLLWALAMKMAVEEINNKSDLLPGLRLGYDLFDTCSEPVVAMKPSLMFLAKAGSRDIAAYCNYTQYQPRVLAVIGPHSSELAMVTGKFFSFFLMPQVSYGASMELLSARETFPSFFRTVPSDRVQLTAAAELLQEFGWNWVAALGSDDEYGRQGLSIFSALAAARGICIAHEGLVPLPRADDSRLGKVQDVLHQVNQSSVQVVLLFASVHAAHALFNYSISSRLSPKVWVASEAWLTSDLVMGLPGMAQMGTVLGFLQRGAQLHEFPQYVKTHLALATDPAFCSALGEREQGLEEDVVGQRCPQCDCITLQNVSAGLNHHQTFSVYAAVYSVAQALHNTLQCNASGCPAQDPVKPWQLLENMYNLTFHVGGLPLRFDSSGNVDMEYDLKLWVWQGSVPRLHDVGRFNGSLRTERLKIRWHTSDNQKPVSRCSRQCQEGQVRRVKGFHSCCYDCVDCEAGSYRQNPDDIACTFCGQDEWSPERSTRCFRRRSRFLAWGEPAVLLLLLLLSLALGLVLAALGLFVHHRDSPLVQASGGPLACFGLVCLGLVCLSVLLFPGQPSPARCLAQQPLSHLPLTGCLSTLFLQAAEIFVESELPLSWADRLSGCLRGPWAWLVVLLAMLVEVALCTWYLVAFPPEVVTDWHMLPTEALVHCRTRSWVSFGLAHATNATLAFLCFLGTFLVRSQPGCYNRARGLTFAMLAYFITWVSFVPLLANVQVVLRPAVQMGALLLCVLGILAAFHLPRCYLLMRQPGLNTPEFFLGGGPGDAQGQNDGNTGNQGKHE
Briefly: Ca2+ mobilization, mismatched receptor. In kind it is cell-based, human/squirrel monkey. The settings on record: aspartame 10mM, neotame 1mM, sucralose 2 mM, D-tryptophan 5mM, sucrose 150mM. The essentials:
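HEK293E cells grown at 37°C in Opti-MEM with 5% FBS and seeded at 50,000/well. Cells co-lipofected with Tas1R plasmids and Gα16-gust44 (0.06 μg each per well); medium changed at 20 h, assayed 24 h later. Cells loaded 1 h with Fluo-4 AM in HEPES-buffered HBSS. Tastant added at 30 s; fluorescence (ex 488/em 525 nm) read every 2 s for 150 s more. ΔF/F normalised to human receptor maximal sucralose response; mean ± SEM, three independent experiments.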

A further assay has as its target T2, hTas1R2/smTas1R3 (Homo sapiens, UniProt Q8TE23).
T2 sequence (Q8TE23 20-839): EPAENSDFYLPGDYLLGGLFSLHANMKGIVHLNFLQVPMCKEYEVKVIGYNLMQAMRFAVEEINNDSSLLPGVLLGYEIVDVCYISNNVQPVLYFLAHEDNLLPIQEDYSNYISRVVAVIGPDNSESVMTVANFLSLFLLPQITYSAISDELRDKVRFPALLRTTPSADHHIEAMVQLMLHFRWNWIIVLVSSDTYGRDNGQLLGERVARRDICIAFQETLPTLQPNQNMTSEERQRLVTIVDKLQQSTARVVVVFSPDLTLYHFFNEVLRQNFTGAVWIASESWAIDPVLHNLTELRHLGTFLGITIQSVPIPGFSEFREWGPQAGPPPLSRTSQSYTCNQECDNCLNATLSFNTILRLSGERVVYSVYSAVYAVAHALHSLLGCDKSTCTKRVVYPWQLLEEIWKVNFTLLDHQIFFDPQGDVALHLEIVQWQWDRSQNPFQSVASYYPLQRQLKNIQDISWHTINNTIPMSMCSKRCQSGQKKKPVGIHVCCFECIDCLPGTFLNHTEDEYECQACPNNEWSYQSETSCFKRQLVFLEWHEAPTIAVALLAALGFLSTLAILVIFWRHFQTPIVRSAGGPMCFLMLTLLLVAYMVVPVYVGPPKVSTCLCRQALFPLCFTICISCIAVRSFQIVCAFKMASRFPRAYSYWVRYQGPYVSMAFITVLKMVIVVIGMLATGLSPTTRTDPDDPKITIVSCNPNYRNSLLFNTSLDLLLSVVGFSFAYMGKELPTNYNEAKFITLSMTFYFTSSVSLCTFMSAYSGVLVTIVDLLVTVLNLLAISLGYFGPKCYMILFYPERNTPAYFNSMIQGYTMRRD
Briefly: Ca2+ mobilization, mismatched receptor. It is filed as cell-based, human/squirrel monkey. Particulars: aspartame 10mM, neotame 1mM, sucralose 2 mM, D-tryptophan 5mM, sucrose 150mM; vs control / wild type human receptor. The essentials:
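Transfected HEK293E cells (50,000/well; 0.06 μg Tas1R plasmid and 0.06 μg Gα16-gust44 per well) were medium-changed at 20 h, then loaded after 24 h with 3 μM Fluo-4 AM in HBSS/20 mM HEPES for 1 h. Tastant added 30 s into scan; fluorescence (ex 488/em 525 nm) read every 2 s for 150 s. ΔF/F normalized to the hTas1R2/hTas1R3 sucralose response; three independent experiments; unpaired t test.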

As to `N[C@H](Cc1c[nH]c2ccccc12)C(=O)O` [D-tryptophan], the “calcium response to sweetener” value at smTas1R2/hTas1R3 is listed as “remained intact or reduced”; on hTas1R2/smTas1R3 it was “reduced responses”.
As for `OC[C@H]1O[C@@](CO)(O[C@H]2O[C@H](CO)[C@@H](O)[C@H](O)[C@H]2O)[C@@H](O)[C@@H]1O` [sucrose], the “calcium response to sweetener” value at smTas1R2/hTas1R3 is recorded as “remained intact or reduced”; on hTas1R2/smTas1R3 it was “reduced responses”.

The values above are taken from publication PMC3149845 (The Journal of neuroscience : the official journal of the …, 2011).
